Measurements published in article PMC5617735 (Journal of the American Chemical Society, 2017).
≈ marks a conversion by molar mass, not a printed value. Non-standard residues stand in square brackets, D forms with d. Residues, ends and D or L forms follow the SMILES beside them. ξ: configuration not given here. *: point of attachment. ξI = CCC(C)C(N)C(=O)O; Butyryl = CCCC(=O)*

Key:
[1] = system: E. coli K12; assay: Antibacterial assay; type: cell-based; details: read-out: IC50, E. coli K12
[2] = system: Saccharomyces cerevisiae; assay: Antifungal assay; type: cell-based; details: read-out: IC50, Saccharomyces cerevisiae
[3] = biological target: cathepsin B (Homo sapiens, UniProt P07858); assay: Cathepsin B inhibition assay; type: biochemical; details: read-out: Half-maximal inhibitory concentration (IC50), Cathepsin B Inhibition
[4] = system: Enterococcus faecalis OG1RF; assay: Antibacterial assay; type: cell-based; details: read-out: IC50, Enterococcus faecalis OG1RF
[5] = system: Saccharomyces pombe; assay: Antifungal assay; type: cell-based; details: read-out: IC50, Saccharomyces pombe
[6] = system: Staphylococcus aureus Newman; assay: Antibacterial assay; type: cell-based; details: read-out: IC50, Staphylococcus aureus Newman
[7] = system: Bacillus subtilis 168; assay: Antibacterial assay; type: cell-based; details: read-out: IC50, Bacillus subtilis 168
[8] = system: Pseudomonas aeruginosa PAO1; assay: Antibacterial assay; type: cell-based; details: read-out: IC50, Pseudomonas aeruginosa PAO1
[9] = system: sur cluster (surA and surC transcripts); assay: RT-qPCR of sur cluster expression; type: cell-based, Streptomyces albus J1074; details: for induction of surA and surC: wt S. albus, vs DMSO control; for induction of surA and surC / elicitor concentration yielding optimal upregulation of sur: RT-qPCR; for upregulation of surC: at optimal elicitor concentration (~23 μM etoposide, ~30 μM ivermectin), vs DMSO; for elicitor concentration yielding optimal upregulation of sur: dose-response
Outline: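 Wild-type S. albus J1074 cultures were exposed to the test compound, with DMSO as the negative control. surA and surC mRNA were measured by RT-qPCR and expressed as fold-change versus the DMSO control. For the dose-response, concentrations were multiples of a base level: 1x equals 5.7 μM or 7.6 μM final, depending on the elicitor.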

[10] = system: S. albus; assay: Growth inhibition of S. albus by elicitors; type: cell-based, Streptomyces albus J1074
[11] = system: surR; assay: RT-qPCR of surR expression upon elicitor exposure; type: cell-based, Streptomyces albus J1074; details: wt S. albus, vs DMSO control
[12] = system: ΔsurR S. albus secondary metabolite production; assay: HPLC-Qtof-MS of sur metabolite production in ΔsurR strain treated with elicitor; type: cell-based, Streptomyces albus J1074; details: for increase in the production of surugamide I: HPLC-Qtof-MS; for upregulation of acyl-surugamide A / upregulation of albucyclone A: estimate based on lower limit of detection
[13] = system: strains tested; assay: Antibacterial and antifungal assays; type: cell-based
[14] = system: recA and lexA; assay: RT-qPCR of SOS response genes recA and lexA; type: cell-based, Streptomyces albus J1074; details: S. albus

Row | Compound | IC50 [1] | IC50 [2] | IC50 [3] | IC50 [4] | IC50 [5] | IC50 [6] | IC50 [7] | IC50 [8] | further results
1 | CC[C@@H](C)[C@H]1NC(=O)[C@H](C(C)C)NC(=O)[C@@H](C)NC(=O)[C@H](C(C)C)NC(=O)[C@@H](CC(C)C)NC(=O)[C@@H](Cc2ccccc2)NC(=O)[C@H]([C@@H](C)CC)NC(=O)[C@H](CCCCN)NC1=O [compound 11, surugamide G] (cyclo(I[dF][dL]V[dA]V[dI]K)) | > 100 µM | > 100 µM | > 100 µM | > 100 µM | > 100 µM | > 100 µM | > 100 µM | > 100 µM | –
2 | CC[C@@H](C)[C@H]1NC(=O)[C@H](C(C)C)NC(=O)[C@@H](C)NC(=O)[C@H](C(C)C)NC(=O)[C@@H](CC(C)C)NC(=O)[C@@H](Cc2ccccc2)NC(=O)[C@H](C(C)C)NC(=O)[C@H](CCCCN)NC1=O [compound 12, surugamide H] (cyclo(KV[dF][dL]V[dA]V[dI])) | – | – | 12.4 µM | – | – | – | – | – | –
3 | CCCC(=O)NCCCC[C@@H]1NC(=O)C(C(C)CC)NC(=O)C(C(C)CC)NC(=O)[C@@H](C)NC(=O)C(C(C)CC)NC(=O)[C@@H](CC(C)C)NC(=O)[C@@H](Cc2ccccc2)NC(=O)[C@H]([C@@H](C)CC)NC1=O (stereo partly drawn) [compound 15, acyl-surugamide A] (cyclo(I[dF][dL][ξI][dA][ξI][ξI]K(Butyryl))) | > 100 µM | 3.5 µM | 43.3 µM | > 100 µM | 32.5 µM | 27.4 µM | 21.7 µM | > 100 µM | –
4 | CC(C)[C@@]1(NC(=O)[C@@H]2C[C@@H]3c4cccc5[nH]cc(c45)C[C@H]3N(C)C2)O[C@@]2(O)[C@@H]3CCCN3C(=O)[C@H](Cc3ccccc3)N2C1=O [dihydroergocristine] | – | – | – | – | – | – | – | – | induction of surA and surC [9]: 3 fold
5 | COc1cc([C@@H]2c3cc4c(cc3[C@@H](O[C@@H]3O[C@@H]5CO[C@@H](C)O[C@H]5[C@H](O)[C@H]3O)[C@H]3COC(=O)[C@H]23)OCO4)cc(OC)c1O [etoposide] | – | – | – | – | – | – | – | – | upregulation of surC [9]: ~ 10 fold; elicitor concentration yielding optimal upregulation of sur [9]: ~ 23 μM; induction of surA and surC [9]: 3 fold; IC50 ([10]; Streptomyces albus, read-out: half-maximal inhibitory concentration (IC50) on S. albus): 10 µg/mL (≈ 17 µM); down-regulation of surR expression [11]: 2–2.5 fold; increase in the production of surugamide I [12]: > 35 fold; upregulation of acyl-surugamide A [12]: > 40 fold; upregulation of albucyclone A [12]: > 50 fold
6 | albucyclone A [compound 16] | – | – | > 100 µM | – | – | – | – | – | –
7 | albucyclone F [compound 21] | > 100 µM | > 100 µM | > 100 µM | > 100 µM | > 100 µM | > 100 µM | > 100 µM | > 100 µM | –
8 | albuquinone A [compound 22] | > 100 µM | > 100 µM | – | > 100 µM | > 100 µM | > 100 µM | > 100 µM | > 100 µM | antibiotic activity against the strains tested [13]: did not reveal significant antibiotic activity
9 | ivermectin | – | – | – | – | – | – | – | – | upregulation of surC [9]: 4.5 fold; elicitor concentration yielding optimal upregulation of sur [9]: ~ 30 μM; induction of surA and surC [9]: 3 fold; inhibition of S. albus growth ([10]; at the concentrations employed): did not inhibit S. albus growth; down-regulation of surR expression [11]: 2–2.5 fold; induction of recA and lexA [14]: no changes; increase in the production of surugamide I [12]: > 35 fold; upregulation of acyl-surugamide A [12]: > 40 fold; upregulation of albucyclone A [12]: > 50 fold
10 | surugamide I [compound 13] | – | – | 9 µM | – | – | – | – | – | –
11 | surugamide J [compound 14] | > 100 µM | > 100 µM | > 100 µM | > 100 µM | > 100 µM | > 100 µM | > 100 µM | > 100 µM | –
